Consider 3 compounds from ChEMBL document CHEMBL4330057, “Second generation of diazachrysenes: Protection of Ebola virus infected mice and mechanism of action” (Eur J Med Chem, 2019).

Activity calls are given as the source filed them. No cut-off for these calls is given here.

Series [1] deals with Ebolavirus. The series is described as follows: Antiviral activity against Ebolavirus infected in mouse assessed as protection against viral infection at 20 mg/kg/day relative to control. The series is classed as functional.
The test system of series [2] is Ebolavirus. Briefly: Antiviral activity against Ebolavirus infected in mouse assessed as protection against viral infection at 24 mg/kg/day relative to control. The series is classed as functional.
Series [3] concerns Ebolavirus. Briefly: Antiviral activity against Ebolavirus H. sapiens-wt/1995/Kikwit-9510621 infected in African green monkey Vero cells assessed as inhibition of viral infection pretreated for 2 hrs followed by viral infection and measured after 48 hrs by EboV GP immunostaining based high content imaging analysis. The series is classed as functional, organism-based. The following applies: Orthoebolavirus, H. sapiens-wt/1995/Kikwit-9510621, Vero.

Series [4] is described as follows: Toxicity in 6 hrs post fertilized zebrafish embryo assessed as tail detachment up to 50 uM up to 120 hrs post fertilization by inverted microscopic method. Further details: species or system Danio rerio. The following applies: in vivo.
A short description of series [5]: Toxicity in 6 hrs post fertilized zebrafish embryo assessed as teratogenic effect by measuring malformation of head up to 50 uM up to 120 hrs post fertilization by inverted microscopic method. Format: tissue-based, Danio rerio. The settings on record: in vivo.
The nature of series [6]: Toxicity in 6 hrs post fertilized zebrafish embryo assessed as teratogenic effect by measuring malformation of eyes up to 50 uM up to 120 hrs post fertilization by inverted microscopic method. Details: species or system Danio rerio. The settings on record: in vivo.
Series [7] in a line: Toxicity in 6 hrs post fertilized zebrafish embryo assessed as teratogenic effect by measuring malformation of sacculi/otoliths up to 50 uM up to 120 hrs post fertilization by inverted microscopic method. Details: species or system Danio rerio. The settings on record: in vivo.
A short description of series [8]: Toxicity in 6 hrs post fertilized zebrafish embryo assessed as teratogenic effect by measuring malformation of notochord up to 50 uM up to 120 hrs post fertilization by inverted microscopic method. The series is classed as tissue-based, Danio rerio. The settings on record: in vivo.
Series [9] is described as follows: Toxicity in 6 hrs post fertilized zebrafish embryo assessed as teratogenic effect by measuring malformation of tail up to 50 uM up to 120 hrs post fertilization by inverted microscopic method. The following applies: in vivo. The series is classed as tissue-based, Danio rerio.
The nature of series [10]: Toxicity in 6 hrs post fertilized zebrafish embryo assessed as teratogenic effect by measuring scoliosis up to 50 uM up to 120 hrs post fertilization by inverted microscopic method. Details: species or system Danio rerio. The settings on record: in vivo.
Series [11] in a line: Toxicity in 6 hrs post fertilized zebrafish embryo assessed as teratogenic effect by measuring effect on heart beat frequency up to 50 uM up to 120 hrs post fertilization by inverted microscopic method. Further details: species or system Danio rerio. The following applies: in vivo.
Series [12] is described as follows: Toxicity in 6 hrs post fertilized zebrafish embryo assessed as teratogenic effect by measuring effect on blood circulation up to 50 uM up to 120 hrs post fertilization by inverted microscopic method. Details: species or system Danio rerio. The settings on record: in vivo.
Series [13] is described as follows: Toxicity in 6 hrs post fertilized zebrafish embryo assessed as teratogenic effect by measuring pericardial edema up to 50 uM up to 120 hrs post fertilization by inverted microscopic method. Details: species or system Danio rerio. The settings on record: in vivo.
The nature of series [14]: Toxicity in 6 hrs post fertilized zebrafish embryo assessed as teratogenic effect by measuring yolk edema up to 50 uM up to 120 hrs post fertilization by inverted microscopic method. The settings on record: in vivo. Further details: species or system Danio rerio.
Series [15] in a line: Toxicity in 6 hrs post fertilized zebrafish embryo assessed as teratogenic effect by measuring yolk absorption up to 50 uM up to 120 hrs post fertilization by inverted microscopic method. Further details: species or system Danio rerio. The settings on record: in vivo.
Series [16] in a line: Toxicity in 6 hrs post fertilized zebrafish embryo assessed as teratogenic effect by measuring liver morphology and color up to 50 uM up to 120 hrs post fertilization by inverted microscopic method. Format: tissue-based, Danio rerio. The settings on record: in vivo.
Series [17] is described as follows: Toxicity in 6 hrs post fertilized zebrafish embryo assessed as teratogenic effect by measuring growth retardation up to 50 uM up to 120 hrs post fertilization by inverted microscopic method. Details: species or system Danio rerio. The settings on record: in vivo.
Series [18] is described as follows: Hepatotoxicity in 6 hrs post fertilized transgenic l-fabp:EGFP zebrafish embryo assessed as change in liver area index up to 30 uM up to 120 hrs post fertilization by fluorescence assay. Format: toxicity, Danio rerio. The settings on record: in vivo. An outline of the steps: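 Tg(l-fabp:EGFP) zebrafish embryos exposed from 6 hpf. At 120 hpf, liver area index (liver area/lateral body area) and liver fluorescence assessed by in vivo imaging.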

Series [19] in a line: Hepatotoxicity in 72 hrs post fertilized transgenic l-fabp:EGFP zebrafish embryo assessed as change in liver fluorescence up to 80 uM up to 120 hrs post fertilization by fluorescence assay. Format: toxicity, Danio rerio. The settings on record: in vivo. An outline of the steps:
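Transgenic Tg(l-fabp:EGFP) zebrafish with fluorescent liver, exposed to compound added at 72 hpf. Liver imaged in vivo at 120 hpf. Read-outs were liver fluorescence and liver area index (liver area divided by lateral body area).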

A short description of series [20]: Myelotoxicity in 6 hrs post fertilized transgenic mpx:GFP zebrafish embryo assessed as reduction in neutrophil occurrence at >= 80 uM measured at 72 hrs hrs post fertilization by fluorescence assay. Details: species or system Danio rerio.
The next series has as its system Zaire ebolavirus. The series is described as follows: Antiviral activity against VSV pseudotyped Ebolavirus Mayinga expressing GFP infected in human HeLa cells assessed as inhibition of viral infection at 10 uM pre-incubated for 2 hrs followed by viral infection and measured after 8 hrs by cell mask deep red staining based assay. Format: functional, organism-based. The following applies: 1976. An outline of the steps:
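HeLa cells pretreated 2 h with compound, then infected with rVSV-EBOV-GP-GFP (8 h) or VSV-GFP (6 h), and stained with Cell Mask Deep Red. Relative inhibition = 1 minus (% GFP-expressing cells normalised to mock). Mean ± SD of three replicates, representative of three independent experiments.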

Series [21] has as its system HeLa. The series is described as follows: Induction of lysosomotropism in human HeLa cells infected with Ebolavirus assessed as increase in fluorescence intensity of acid compartments at 10 uM for 1 hr by Lysosensor DND189 staining based assay. The series is classed as functional, cell-based. An outline of the steps:
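HeLa cells were pretreated 1 h with compound (Bafilomycin A1 at 0.01 μM as acidification control), then stained with LysoSensor DND 189 for 10 min and washed. Live imaging at Ex/Em 443/505 nm. Fluorescence intensity per area was quantified by image analysis. Eight wells per point, about 3000 cells/well, mean ± SD, three independent experiments.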

Series [22] deals with HeLa. The series is described as follows: Induction of lysosomotropism in human HeLa cells infected with Ebolavirus assessed as increase in lysosome concentration in juxtanuclear region at 10 uM for 2 hrs by acridine orange staining based assay. Format: functional, cell-based. The procedure, abridged: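 HeLa cells were pretreated with compound for 2 h, then given acridine orange for 30 min and washed. Red AO fluorescence in acidic compartments was imaged, and total intensity and average area were scored by high-content imaging. Eight wells per point, about 3000 cells/well, mean ± SD, representative of three independent experiments.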

Series [23] concerns the target Cathepsin B (Homo sapiens) (UniProt P07858). The series is described as follows: Inhibition of cathepsin B activity in human HeLa cells at 10 uM after 12 hrs by magic red substrate based fluorescence assay. Format: cell-based. An outline of the steps: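 HeLa cells were exposed to compound for 12 h, then given the Magic Red cathepsin B peptide reporter, washed, and imaged at Ex/Em 590/630. Total intensity and average area of red fluorescence were scored by high-content analysis. Eight wells per point, about 3000 cells/well, mean ± SD, three independent experiments.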

The test system of series [24] is HeLa. Briefly: Inhibition of lysosome fusion with autophagosome in human HeLa cells harboring GFP-LC3 assessed as increase in GFP-LC3-2 clustering at <50 uM after 6 hrs by Western blot analysis. Format: functional, subcellular. An outline of the steps: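 HeLa cells were exposed to compound for 6 h, then lysed and analysed by Western blot.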

`CN[C@H]1CC[C@@H](c2ccc(Cl)c(Cl)c2)c2ccccc21` [SERTRALINE]: the Activity with Ebolavirus [1] worked out at 70%.

In the case of `CC(C)COCC(CN(Cc1ccccc1)c1ccccc1)N1CCCC1` (stereo not given) [BEPRIDIL], the Activity with Ebolavirus [2] is listed as 100%.

Consider `CCN(CC)CCCC(C)Nc1ccnc2cc(Cl)ccc12` (stereo not given) [CHLOROQUINE], for which, in the series with Ebolavirus [3], the EC50 was 16 µM. For the same compound, the Activity result in series [4], in [5], in series [6], in [7], in series [8] and in series [9] was “Non-Toxic” each time. Moreover, the Activity result in series [10], in [11], in series [12], in [13], in series [14] and in series [15] was “Non-Toxic” each time. In addition, the Activity result in series [16] is listed as “Non-Toxic”; in [17], “Non-Toxic”; in series [18], “Toxic”; in series [19], “Toxic”; in series [20], “Toxic”. The outcome in the series on Zaire ebolavirus and with HeLa [22] was Active. Besides, the result in the series on HeLa [21] was inactive. The inhibition entry (in series [23]; with HeLa [24]) was “inactive” in each case.

A word on the EC50: it is the midpoint of the concentration-response curve.
